Reference: ChEMBL document CHEMBL5252639, “Exploration of cytotoxic potential and tubulin polymerization inhibition activity of cis-stilbene-1,2,3-triazole congeners” (RSC Med Chem, 2023)

Tests used:
[1] = tested on: HCT-116; assay: Cytotoxicity against human HCT-116 cells assessed as inhibition of cell growth measured for 24 hrs by MTT assay; format: functional, cell-based; conditions: HCT-116, 24 h
In short: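 Cells were kept at 37 °C with 5% CO2 in suitable medium with 10% FBS and 1% antibiotic-antimycotic, and passaged at 80-90% confluency using 0.25% trypsin/1 mM EDTA. They were seeded at 1×10^3–4×10^3 cells/well and attached overnight. Compounds came from 10 mM DMSO stocks diluted in medium and were applied for 24 h. MTT (0.5 mg/mL) was added for 4 h at 37 °C, formazan was dissolved in DMSO, and absorbance was read at 570 nm.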

[2] = tested on: HCT-116; assay: Induction of morphological change in human HCT-116 cells assessed as cell detachment incubated for 24 hrs by phase contrast microscopic analysis; format: functional, cell-based
In short: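 HCT-116 plated at 1 × 10^6 cells/mL in RPMI + 10% FBS and allowed to adhere 24 h at 37 °C, 5% CO2. […] After 24 h, morphology imaged by phase-contrast microscopy at 20X.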

[3] = tested on: HCT-116; assay: Induction of apoptosis in human HCT-116 cells assessed as horseshoe shaped nuclei measured for 24 hrs by DAPI staining based microscopic analysis; format: functional, cell-based; conditions: dose 1.62-6.5 µM
In short: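 Then PBS wash, 4% paraformaldehyde fixation 30 min, 0.1% Triton X permeabilisation 15 min, 1 µM DAPI 15 min, PBS wash. Imaged by fluorescence microscopy (ex 350/em 460 nm), 20X.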

[4] = tested on: HCT-116; assay: Induction of apoptosis in human HCT-116 cells assessed as necrotic cells at 1.62 uM measured after 24 hrs by Annexin V-FITC/propidium iodide staining based flow cytometry (reference value: 0.00%); format: functional
[5] = tested on: HCT-116; assay: Induction of apoptosis in human HCT-116 cells assessed as viable cells at 3.25 uM measured after 24 hrs by Annexin V-FITC/propidium iodide staining based flow cytometry (reference value: 99.71%); format: functional; conditions: read-out: Activity
[6] = tested on: HCT-116; assay: Induction of apoptosis in human HCT-116 cells assessed as early apoptotic cells at 3.25 uM measured after 24 hrs by Annexin V-FITC/propidium iodide staining based flow cytometry (reference value: 0.28%); format: functional
[7] = tested on: HCT-116; assay: Induction of apoptosis in human HCT-116 cells assessed as late apoptotic cells at 3.25 uM measured after 24 hrs by Annexin V-FITC/propidium iodide staining based flow cytometry (reference value: 0.00%); format: functional
[8] = tested on: HCT-116; assay: Induction of apoptosis in human HCT-116 cells assessed as necrotic cells at 3.25 uM measured after 24 hrs by Annexin V-FITC/propidium iodide staining based flow cytometry (reference value: 0.00%); format: functional
[9] = tested on: HCT-116; assay: Induction of cell cycle arrest in human HCT-116 cells assessed as accumulation of cells at S phase at 6.50 uM measured after 48 hrs by PI staining based flow cytometry analysis relative to control (reference value: 5.55%); format: functional; conditions: dose 6.5 µM
[10] = tested on: HCT-116; assay: Induction of cell cycle arrest in human HCT-116 cells assessed as accumulation of cells at G2/M phase at 6.50 uM measured after 48 hrs by PI staining based flow cytometry analysis relative to control (reference value: 15.61%); format: functional; conditions: dose 6.5 µM
[11] = tested on: HCT-116; assay: Induction of cell cycle arrest in human HCT-116 cells assessed as accumulation of cells at S phase at 3.25 uM measured after 24 hrs by PI staining based flow cytometry analysis relative to control (reference value: 5.55%)

## COc1ccc(/C=C(/C(=O)OCc2cn(Cc3cc(F)ccc3F)nn2)c2ccc(OC)c(OC)c2)cc1OC
[1]
  IC50: 3.25 µM
[2]
  Activity: Dose-Dependent Effect
[3]
  Activity: Dose-Dependent Effect
[4]
  Activity: 0.52%
[5]
  viability at 3.25 µM: 44.6%
[6]
  Activity: 13.51%
[7]
  Activity: 25.22%
[8]
  Activity: 16.66%
[9]
  Activity: 12.73%
[10]
  Activity: 46.89%
[11]
  Activity: 9.51%
